Experiments:
[1] = biological target: Cannabinoid receptor 1 (Homo sapiens, UniProt P21554); assay: Activity at human CB1 receptor expressed in CHO cells assessed as cAMP accumulation incubated for 30 mins by time-resolved FRET assay; format: functional, cell-based
Summary of the method: (§1)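 CHO cells expressing human CB1 or CB2 were seeded 1 day before in DMEM/HT supplement/10% FCS. Medium was replaced with Krebs Ringer bicarbonate buffer containing 1 mM IBMX, 30 min at 30 °C, then compound added for 30 min at 30 °C. cAMP was read by time-resolved FRET (cAMP-Nano-TRF kit) against a standard curve from 10 μM to 0.13 nM. Ten concentrations in triplicate, single experiment.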

[2] = biological target: T1, Cannabinoid receptor 2 (Homo sapiens, UniProt P34972); assay: Displacement of [3H]CP-55,940 from human CB2 receptor expressed in CHO cell membranes
T1 sequence (P34972 whole entry): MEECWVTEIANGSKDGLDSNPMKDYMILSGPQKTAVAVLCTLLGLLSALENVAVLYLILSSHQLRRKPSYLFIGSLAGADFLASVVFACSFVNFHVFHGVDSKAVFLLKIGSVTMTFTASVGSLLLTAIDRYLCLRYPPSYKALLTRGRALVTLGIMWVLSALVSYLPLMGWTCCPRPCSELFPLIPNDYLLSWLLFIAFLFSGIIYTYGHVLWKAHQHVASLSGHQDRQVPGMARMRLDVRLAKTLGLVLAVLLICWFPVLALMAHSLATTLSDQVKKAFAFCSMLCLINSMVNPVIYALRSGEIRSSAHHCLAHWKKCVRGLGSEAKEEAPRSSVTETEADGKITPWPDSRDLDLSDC
Summary of the method: (§2)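 Membranes from CHO cells expressing human or murine CB2 were incubated with [3H]CP-55,940 in 50 mM Tris, 5 mM MgCl2, 2.5 mM EGTA, 0.1% fatty-acid-free BSA, pH 7.4, 1 h at 30 °C with shaking. Reaction stopped by filtration through PEI-coated GF/B. Ki from nonlinear regression using saturation-derived Kd. Ten concentrations in triplicate.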

[3] = biological target: Cannabinoid receptor 2 (Mus musculus, UniProt P47936); assay: Displacement of [3H]CP-55,940 from mouse CB2 receptor expressed in CHO cell membranes; summary of the method: as §2
Sequence of Cannabinoid receptor 2 (Mus musculus, UniProt P47936) (P47936 whole entry): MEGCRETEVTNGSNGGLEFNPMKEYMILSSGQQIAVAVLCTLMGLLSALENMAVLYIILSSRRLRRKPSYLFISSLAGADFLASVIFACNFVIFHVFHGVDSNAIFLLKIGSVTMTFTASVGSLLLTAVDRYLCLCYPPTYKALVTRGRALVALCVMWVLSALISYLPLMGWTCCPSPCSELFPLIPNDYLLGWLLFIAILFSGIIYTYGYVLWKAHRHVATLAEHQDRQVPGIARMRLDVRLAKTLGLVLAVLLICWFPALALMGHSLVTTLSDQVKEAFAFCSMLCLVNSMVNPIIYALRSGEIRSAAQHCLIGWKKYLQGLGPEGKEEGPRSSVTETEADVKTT

[4] = system: CHO; assay: Selectivity index, ratio of EC50 for human CB1 receptor expressed in CHO cells to EC50 for human CB2 receptor expressed in CHO cells; format: cell-based
[5] = biological target: T1, Cannabinoid receptor 2; assay: Activity at human CB2 receptor expressed in CHO cells assessed as cAMP accumulation incubated for 30 mins by time-resolved FRET assay; format: functional, cell-based; summary of the method: as §1
[6] = Lipophilicity, log D of the compound in n-octanol/phosphate buffer pH 7.4 by shake flask method; format: physicochemical
[7] = Ratio of drug level in brain to plasma in ip dosed rat; format: ADME, organism-based; conditions: read-out: BPR
[8] = biological target: T1, Cannabinoid receptor 2; assay: Binding affinity to human CB2 receptor
Summary of the method: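 Competition binding with [³H]CP-55,940 on membranes from CHO cells expressing human CB2. Buffer: 50 mM Tris, 5 mM MgCl₂, 2.5 mM EGTA, 0.1% fatty-acid-free BSA, pH 7.4. Incubated 1 h at 30 °C with shaking, then rapid filtration through 0.5% polyethylenimine-coated filters. Ki from nonlinear regression, using Kd from saturation experiments. Single experiment, triplicates, 10 concentrations.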

[9] = Drug level in brain of ip dosed rat after 1 hr; format: ADME, organism-based; conditions: read-out: Drug uptake
[10] = Substrate activity at P-gp (unknown origin); format: ADME; conditions: human

Sequence of Cannabinoid receptor 1 (P21554 whole entry, looked up): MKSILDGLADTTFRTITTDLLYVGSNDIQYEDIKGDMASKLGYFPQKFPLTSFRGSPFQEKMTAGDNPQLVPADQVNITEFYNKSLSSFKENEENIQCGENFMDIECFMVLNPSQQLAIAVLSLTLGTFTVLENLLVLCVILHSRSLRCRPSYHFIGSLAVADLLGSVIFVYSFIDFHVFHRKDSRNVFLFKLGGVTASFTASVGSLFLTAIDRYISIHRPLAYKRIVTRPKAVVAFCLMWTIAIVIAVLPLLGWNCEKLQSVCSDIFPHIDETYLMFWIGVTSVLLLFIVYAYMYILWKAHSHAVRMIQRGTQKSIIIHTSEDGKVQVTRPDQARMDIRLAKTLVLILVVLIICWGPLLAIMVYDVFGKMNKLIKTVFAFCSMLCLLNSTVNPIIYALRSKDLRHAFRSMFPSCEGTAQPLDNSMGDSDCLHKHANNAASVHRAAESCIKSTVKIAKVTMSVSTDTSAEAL

SMILES	EC50 [1] [nM]	Ki [2] [nM]	Ki [3] [nM]	Ratio EC50 [4]	Ratio EC50 ([4]; tested as the 11C-labelled form)	EC50 [5] [nM]	logD [6]	Kp [7]	Ki [8] [nM]	concentration at 1 h [9] [nM]	Activity [10]
CCOC(=O)C(CC)(CC)NC(=O)c1ccc(N2CC(OC)C2)c(OCC2CC2)n1	> 10000	2.5	1.8	> 1000	150	4.4					
CCC(CC)(NC(=O)c1ccc(N2CC(OC)C2)c(OCC2CC2)n1)C(=O)NCCCF	> 10000	2060	5260				3.67				
CC(C)(NC(=O)c1ccc(N2CC(F)(F)C2)c(OCC2CC2)n1)c1nnc(C2CC2)o1	> 10000	> 10000	> 10000			> 10000					
CCOCCOCC(C)(C)c1cc(NC(=O)c2ccc(C3CCCC3)c(OCC3CC3)n2)on1	> 10000	264	11.7								
COc1ccc2c(c1)c(CCN1CCOCC1)c(C)n2C(=O)c1cccc(Cl)c1Cl								5	3.9	> 100	
COC1CN(c2ccc(C(=O)NC(C)(C)Cc3nnc(C4CCC4)o3)nc2OCC2CC2)C1	> 10000					4010	3.37				
CCC(CC)(NC(=O)c1ccc(N2CC(OC)C2)c(OCC2CC2)n1)C(=O)NCCF	> 10000	902	421			281	3.43				
CCOC(=O)C(CC)(CC)NC(=O)c1ccc(C2CCCC2)c(OCC2CC2)n1	> 10000	16.2	38.5			2.9					
COC1CN(c2ccc(C(=O)NCC3(O)CCCCC3)nc2OCC2CC2)C1	> 10000	2870	2230								
CCC(CC)(NC(=O)c1ccc(N2CC(OC)C2)c(OCC2CC2)n1)C(=O)N1CC(F)C1	> 10000	18.3	6.9	> 1000		4.4	3.25				Active
COC1CN(c2ccc(C(=O)NC3(CC(N)=O)COC3)nc2OCC2CC2)C1	> 10000	1020	3110				1.7				
